Laboratory results from ChEMBL document CHEMBL5335784, “Discovery of a novel 1,3,4-oxadiazol-2-one-based NLRP3 inhibitor as a pharmacological agent to mitigate cardiac and metabolic complications in an experimental model of diet-induced metaflammation” (Eur J Med Chem, 2023).
The source made the active and inactive calls. The rule behind the calls is not given here.

Assays:
Rattus norvegicus [1] = assay: Antiinflammatory activity against high fat diet fed-induced metaflammation Wistar rat model assessed as reduction in HFD-induced anthropometric alterations by measuring reduction in abdominal fat deposition at 20 mg/kg/day, ip administered for 4 weeks; format: functional, organism-based
Outline: (§1)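 Male Wistar rats on high-fat diet (60% kcal fat) or standard diet for 12 weeks; 20 mg/kg/day i.p. or vehicle (saline, 2% DMSO, 5% Cremophor-EL) over the last 28 days. Body weight recorded weekly. After sacrifice, abdominal, epididymal, retroperitoneal and perirenal fat, liver and heart excised and weighed. Cardiac somatic index = heart weight/body weight ×100. n=6–7 per group.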

Rattus norvegicus [2] = assay: (§2) Inhibition of ischemia/reperfusion-induced oxidative stress in ischemia/reperfusion-induced myocardial injury and standard diet fed Wistar rat model assessed as increase in cardiac SOD activity at 20 mg/kg/day, ip administered for 4 weeks followed by excised heart exposed to global ischemia for 30 mins and reperfusion for 120 mins; format: functional, organism-based
Outline: (§3)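 Same rat diet, dosing and ischemia/reperfusion protocol. LV homogenized in 50 mM Tris-HCl pH 8.2 with 1 mM DTPA and centrifuged at 20,000 x g for 20 min. Supernatant mixed with 0.2 mM pyrogallol, autoxidation followed at 420 nm for 3 min. Activity given as % pyrogallol autoxidation relative to sham; 1 U inhibits the rate by 50%.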

[3] = Effect on glyco-metabolic profile in standard diet fed Wistar rat assessed as effect on HDL cholesterol level in plasma at 20 mg/kg/day, ip administered for 4 weeks; format: toxicity, organism-based; conditions: in vivo, 672 h
Outline: (§4)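 Rats fed HFD or SD for 12 weeks, dosed 20 mg/kg/day i.p. in saline/2% DMSO/5% Cremophor-EL during the final 28 days. Serum obtained after sacrifice by centrifuging blood at 2000 x g, 10 min, 4 °C. Glucose read by glucometer; total, HDL and LDL cholesterol and triglycerides measured with commercial kits. n=6–7 per group.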

Rattus norvegicus [4] = assay: Antiinflammatory activity against high fat diet fed-induced metaflammation Wistar rat model assessed as reduction in HFD-induced anthropometric alterations by measuring reduction in liver weight at 20 mg/kg/day, ip administered for 4 weeks; format: functional, organism-based; outline: as §1
Rattus norvegicus [5] = assay: (§5) Cardioprotective activity against ischemia/reperfusion-induced myocardial injury and standard diet fed Wistar rat model assessed as decrease in LDH activity in coronary effluents at 20 mg/kg/day, ip administered for 4 weeks followed by excised heart exposed to global ischemia for 30 mins and reperfusion for 120 mins and measured during first 20 mins of reperfusion by spectrophotometric analysis; format: functional, organism-based
Outline: (§6)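 HFD or SD rats, dosed 20 mg/kg/day i.p. for the final 28 days, anaesthetised with ethyl carbamate (2 g/kg i.p.). Hearts Langendorff-perfused with Krebs–Henseleit buffer (pH 7.4, 37 °C, 12 ml/min); 40 min stabilization, 30 min global no-flow ischemia, 120 min reperfusion. Coronary effluent collected on ice before ischemia and at 10, 20, 30 min reperfusion; LDH activity by McQueen method. n=6–7.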

[6] = Drug metabolism in human THP-1 cells assessed as half time for compound hydrolysis to 2-(5-(2-Chlorobenzyl)-2-oxo-1,3,4-oxadiazol-3(2H)-yl)acetic acid at 100 uM by RP-HPLC analysis; format: ADME, cell-based
Outline: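 PMA-differentiated THP-1 cells lysed in RIPA buffer. Compound added to lysate at 100 μM final (from 10 mM DMSO stock) at 37 °C. Aliquots at intervals deproteinized with CH3CN/0.1% TFA and quantified by RP-HPLC against standards. Pseudo-first-order t1/2 from exponential decay fit; three experiments.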

[7] = molecular target: T1, NACHT, LRR and PYD domains-containing protein 3 (Homo sapiens, UniProt Q96P20); assay: Inhibition of NLRP3 inflammasome activation in PMA-differentiated human THP-1 cells assessed as inhibition of LPS/ATP-induced IL-1 beta release pretreated for 4 hrs with LPS followed by incubation with compound for 1 hr and later treated with ATP for 1.5 hrs by ELISA; format: cell-based
Rattus norvegicus [8] = assay: as §5, with “first 30” for “first 20”; format: functional, organism-based; outline: as §6
[9] = molecular target: T1, NACHT, LRR and PYD domains-containing protein 3; assay: Inhibition of NLRP3-dependent pyroptosis in PMA-differentiated human THP-1 cells assessed as inhibition of LPS/MSU-induced cell death at 10 uM by LDH assay; format: cell-based
Rattus norvegicus [10] = assay: Antiinflammatory activity against high fat diet fed-induced metaflammation Wistar rat model assessed as reduction in HFD-induced metabolic alterations by measuring reduction in LDL cholesterol level in plasma at 20 mg/kg/day, ip administered for 4 weeks; format: functional, organism-based; outline: as §4
Rattus norvegicus [11] = assay: Antiinflammatory activity against high fat diet fed-induced metaflammation Wistar rat model assessed as reduction in HFD-induced anthropometric alterations by measuring reduction in retroperitoneal fat deposition at 20 mg/kg/day, ip administered for 4 weeks; format: functional, organism-based; outline: as §1
Rattus norvegicus [12] = assay: as §5, with “and high” for “and standard”, “fed obese” for “fed”, “first 10” for “first 20”; format: functional, organism-based; outline: as §6
Rattus norvegicus [13] = assay: Cardioprotective activity against ischemia/reperfusion-induced myocardial injury and high diet fed obese Wistar rat model assessed as infarct size at 20 mg/kg/day, ip administered for 4 weeks followed by excised heart exposed to global ischemia for 30 mins and reperfusion for 120 mins and measured at the end of reperfusion by nitroblue tetrazolium staining based analysis (Rvb ~ 70+/-1%); format: functional; conditions: 672 h
Outline: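 Hearts from HFD or SD rats (20 mg/kg/day i.p., last 28 days) Langendorff-perfused (KH buffer, 37 °C, 12 ml/min). After 40 min stabilization they underwent 30 min global ischemia and 120 min reperfusion. The LV was stained; unstained necrotic and stained viable tissue separated and weighed. Infarct size expressed as % of LV mass. n=6–7.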

Rattus norvegicus [14] = assay: Cardioprotective activity against high fat diet fed-induced metaflammation Wistar rat model assessed as reduction in myocardial damage by measuring reduction in plasma Gal-3level at 20 mg/kg/day, ip administered for 4 weeks by ELISA; format: functional, organism-based
Outline: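 Male Wistar rats on HFD or SD for 12 weeks received 20 mg/kg/day i.p. (saline, 2% DMSO, 5% Cremophor-EL) or vehicle for the last 28 days. Circulating IL-1β, TNF-α, BNP and Gal-3 quantified by ELISA in blood collected after sacrifice. n=6–7 per group.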

[15] = Effect on left ventricular end diastolic pressure in high diet fed obese Wistar rat model at 20 mg/kg/day, ip administered for 4 weeks (reference value: 6+/-0.2 mm Hg); format: toxicity, organism-based; conditions: in vivo, 672 h
[16] = Stability of the compound in saline solution containing 2% DMSO and 5% Cremophor-EL measured at 25 degC for more than 7 days by RP-HPLC analysis; format: physicochemical; conditions: buffer, 168 h; time 7 day
Outline: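 A 2 mg/mL solution in saline with 2% DMSO and 5% Cremophor-EL was kept at 4 °C or 25 °C for 7 days and analysed daily by RP-HPLC at 226/254 nm.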

[17] = Effect on LDH level in standard diet fed Wistar rat plasma at 20 mg/kg/day, ip administered for 4 weeks; format: toxicity, organism-based; conditions: in vivo, 672 h
Rattus norvegicus [18] = assay: as §2, with “high fat” for “standard”, “fed obese” for “fed”; format: functional, organism-based; outline: as §3
Rattus norvegicus [19] = assay: Inhibition of ischemia/reperfusion-induced inflammation in ischemia/reperfusion-induced myocardial injury and standard diet fed Wistar rat model assessed as decrease in cardiac IL-1 beta level at 20 mg/kg/day, ip administered for 4 weeks followed by excised heart exposed to global ischemia for 30 mins and reperfusion for 120 mins by ELISA; format: functional, organism-based
Outline: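 Male Wistar rats on standard or 60% kcal fat diet for 12 weeks; last 28 days i.p. 20 mg/kg/day in saline with 2% DMSO and 5% Cremophor-EL, or vehicle. Hearts perfused by Langendorff with KH buffer at 12 ml/min, 37°C, then 40 min stabilization, 30 min global no-flow ischemia and 120 min reperfusion. Cytokines measured in LV tissue; n=6–7 per group.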

T1 sequence (Q96P20 whole entry, the tested form may be a part): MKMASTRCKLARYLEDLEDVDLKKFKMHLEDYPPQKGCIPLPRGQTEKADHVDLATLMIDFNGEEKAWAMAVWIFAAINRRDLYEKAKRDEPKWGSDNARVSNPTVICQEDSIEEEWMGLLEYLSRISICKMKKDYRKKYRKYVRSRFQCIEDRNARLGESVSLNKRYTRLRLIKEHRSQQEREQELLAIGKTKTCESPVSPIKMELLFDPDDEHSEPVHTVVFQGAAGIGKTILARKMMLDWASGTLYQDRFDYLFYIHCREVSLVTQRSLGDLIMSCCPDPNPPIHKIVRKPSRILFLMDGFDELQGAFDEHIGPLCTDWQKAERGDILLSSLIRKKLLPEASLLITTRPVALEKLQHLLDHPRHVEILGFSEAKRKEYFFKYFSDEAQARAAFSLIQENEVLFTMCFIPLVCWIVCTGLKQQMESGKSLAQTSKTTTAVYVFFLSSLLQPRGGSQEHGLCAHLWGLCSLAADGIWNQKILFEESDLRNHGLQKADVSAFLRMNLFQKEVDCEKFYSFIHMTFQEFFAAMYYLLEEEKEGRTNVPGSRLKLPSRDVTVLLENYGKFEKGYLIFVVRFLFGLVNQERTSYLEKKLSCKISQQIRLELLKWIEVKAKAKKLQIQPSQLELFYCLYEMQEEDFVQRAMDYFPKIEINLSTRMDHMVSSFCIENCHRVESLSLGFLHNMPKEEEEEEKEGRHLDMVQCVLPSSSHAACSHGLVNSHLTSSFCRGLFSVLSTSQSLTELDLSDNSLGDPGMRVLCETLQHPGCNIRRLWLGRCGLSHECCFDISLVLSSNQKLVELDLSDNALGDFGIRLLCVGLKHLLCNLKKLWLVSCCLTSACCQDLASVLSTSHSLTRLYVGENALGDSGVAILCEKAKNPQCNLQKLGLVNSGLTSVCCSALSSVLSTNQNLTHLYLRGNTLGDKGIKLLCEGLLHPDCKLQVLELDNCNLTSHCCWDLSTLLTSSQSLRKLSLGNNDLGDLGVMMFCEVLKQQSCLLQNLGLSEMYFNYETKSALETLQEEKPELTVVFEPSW

## CCOC(=O)Cn1nc(Cc2ccccc2Cl)oc1=O
Rattus norvegicus [1]
  Activity: Active
Rattus norvegicus [2]
  inhibition: Active
[3]
  Activity: Non-Toxic
Rattus norvegicus [4]
  Activity: Active
Rattus norvegicus [5]
  Activity: Active
[6]
  half-life at 100 µM: 1.08 h
[7]
  IC50: 16.6 µM
Rattus norvegicus [8]
  Activity: Active
[9]
  inhibition: 61.6%
Rattus norvegicus [10]
  Activity: Active
Rattus norvegicus [11]
  Activity: Active
Rattus norvegicus [12]
  Activity: Active
Rattus norvegicus [13]
  infarct size in vivo at 20 mg/kg/day: ~61%
Rattus norvegicus [14]
  Activity: Active
[15]
  Activity: 4 mmHg
[16]
  Stability: Stable
[17]
  Activity: Non-Toxic
Rattus norvegicus [18]
  inhibition: Active
Rattus norvegicus [19]
  inhibition: Active
